The subject of assay [1] is Mus musculus. In words: Bronchoprotection in Balb/C mouse bronchoconstriction model assessed as inhibition of aerosolized methacholin-induced bronchoconstriction at 50 ug administered intranasally 24 hrs before methacholin challenge. The assay is classed as functional. The method in brief:
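Conscious mice given compound by inhalation at 50 µg per mouse 24 h before challenge with aerosolized methacholine; bronchoconstriction inhibition recorded.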

Assay [2] addresses T1, Muscarinic acetylcholine receptor M1 (Homo sapiens, UniProt P11229).
T1 sequence (P11229 whole entry): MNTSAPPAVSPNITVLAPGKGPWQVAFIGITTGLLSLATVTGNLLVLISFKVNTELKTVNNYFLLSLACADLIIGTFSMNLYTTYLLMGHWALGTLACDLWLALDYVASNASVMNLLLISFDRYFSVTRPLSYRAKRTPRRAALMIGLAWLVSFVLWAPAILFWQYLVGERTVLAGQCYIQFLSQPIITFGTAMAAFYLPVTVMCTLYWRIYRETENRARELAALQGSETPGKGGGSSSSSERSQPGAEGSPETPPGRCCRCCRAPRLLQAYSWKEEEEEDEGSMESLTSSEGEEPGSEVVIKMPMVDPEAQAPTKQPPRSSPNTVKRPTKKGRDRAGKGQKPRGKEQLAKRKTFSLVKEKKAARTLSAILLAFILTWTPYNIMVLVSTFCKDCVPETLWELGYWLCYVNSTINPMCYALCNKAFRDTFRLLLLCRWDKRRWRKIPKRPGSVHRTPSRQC
In words: Antagonist activity against human cloned muscarinic M1 receptor expressed in CHO cells assessed as inhibition of acetylcholine-induced calcium mobilization by measuring ratio of acetylcholine EC50 in presence and absence of compound by FLIPR assay. Particulars: read-out: pA2 (converted). Type of assay: functional, cell-based. The essentials: (§1)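 Run as pA2 determination on FLIPR in CHO cells expressing human M1 or M2 receptor: ACh concentration–response run with and without a single concentration of compound, calcium mobilization read, and the ratio of ACh EC50 values used to derive pA2.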

In assay [3] the target is T2, Muscarinic acetylcholine receptor M2 (Homo sapiens, UniProt P08172).
T2 sequence (P08172 whole entry): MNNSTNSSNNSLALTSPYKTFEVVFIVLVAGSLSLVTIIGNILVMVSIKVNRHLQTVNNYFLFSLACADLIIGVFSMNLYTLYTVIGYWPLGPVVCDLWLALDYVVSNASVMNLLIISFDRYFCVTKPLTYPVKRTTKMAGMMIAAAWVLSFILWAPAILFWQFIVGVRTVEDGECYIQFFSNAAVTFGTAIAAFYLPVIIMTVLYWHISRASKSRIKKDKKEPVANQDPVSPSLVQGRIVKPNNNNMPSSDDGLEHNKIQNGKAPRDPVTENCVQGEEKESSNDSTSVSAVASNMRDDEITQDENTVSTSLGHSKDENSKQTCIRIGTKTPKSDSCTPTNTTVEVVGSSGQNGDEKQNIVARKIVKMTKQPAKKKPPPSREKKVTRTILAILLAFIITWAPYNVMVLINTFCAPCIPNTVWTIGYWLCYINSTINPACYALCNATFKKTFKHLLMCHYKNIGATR
In words: Antagonist activity against human cloned muscarinic M2 receptor expressed in CHO cells assessed as inhibition of acetylcholine-induced calcium mobilization by measuring ratio of acetylcholine EC50 in presence and absence of compound by FLIPR assay. Type of assay: functional, cell-based. As to conditions: read-out: pA2 (converted). The essentials: as §1
(In general: Calcium assays in cells follow changes in intracellular calcium, usually with a dye or a luminescent sensor.)

The target of assay [4] is T3, Muscarinic acetylcholine receptor M3 (Homo sapiens, UniProt P20309). In words: Antagonist activity against human cloned muscarinic M3 receptor expressed in CHO cells assessed as inhibition of acetylcholine-induced calcium mobilization by FLIPR. Type of assay: functional, cell-based.
Target sequence in this assay (P20309 whole entry): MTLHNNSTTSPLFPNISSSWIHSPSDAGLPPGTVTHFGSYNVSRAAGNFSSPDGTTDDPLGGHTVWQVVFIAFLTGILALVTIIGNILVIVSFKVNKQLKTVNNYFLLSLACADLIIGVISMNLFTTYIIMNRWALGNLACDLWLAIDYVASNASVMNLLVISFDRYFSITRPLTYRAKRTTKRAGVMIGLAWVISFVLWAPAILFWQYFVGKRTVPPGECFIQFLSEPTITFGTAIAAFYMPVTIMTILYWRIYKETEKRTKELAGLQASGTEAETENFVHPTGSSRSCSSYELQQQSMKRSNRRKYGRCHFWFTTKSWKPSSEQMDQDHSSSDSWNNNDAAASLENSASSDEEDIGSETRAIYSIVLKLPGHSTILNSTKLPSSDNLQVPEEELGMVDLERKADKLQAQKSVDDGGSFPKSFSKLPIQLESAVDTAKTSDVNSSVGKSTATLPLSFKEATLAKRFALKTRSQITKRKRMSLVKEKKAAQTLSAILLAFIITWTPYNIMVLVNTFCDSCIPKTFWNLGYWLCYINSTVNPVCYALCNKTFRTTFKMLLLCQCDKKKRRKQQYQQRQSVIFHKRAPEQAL
Assay [5] concerns the target T4, Muscarinic acetylcholine receptor M2 (Homo sapiens) (UniProt P08172).
T4 sequence (whole entry): T2 sequence (P08172 whole entry)
Put plainly: Agonist activity at human cloned muscarinic M2 receptor expressed in CHO cells assessed as effect on calcium mobilization by FLIPR. Type of assay: functional, cell-based. The essentials:
(§2)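 CHO cells stably carrying cloned human M1, M2 or M3 receptor; compound applied alone and checked for direct receptor stimulation, read as calcium mobilization on a standard FLIPR protocol.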

In assay [6] the target is T2, Muscarinic acetylcholine receptor M2. In words: Displacement of [3H]N-methyl Scopolamine from human cloned muscarinic M2 receptor expressed in CHO cell membrane. Type of assay: cell membranes. The essentials:
(§3)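 SPA format with CHO cell membrane preparations bearing human M1 or M2 receptor; competition versus 0.5 nM [3H]-N-methyl scopolamine; Ki reported; mean of two or more independent assays.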
In general terms: Displacement assays read how much labelled ligand stays bound in the presence of the test substance.

Assay [7] has as its target T3, Muscarinic acetylcholine receptor M3. Put plainly: Displacement of [3H]N-methyl Scopolamine from human cloned muscarinic M3 receptor expressed in CHO cell membrane. Type of assay: cell membranes. The method in brief:
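SPA-format competition binding on membranes from CHO cells expressing the human M3 receptor, against 0.5 nM [3H]-N-methyl scopolamine. Ki values are the mean of two or more independent assays.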
Target sequence in this assay (P20309 whole entry): as above

Assay [8] has as its target T1, Muscarinic acetylcholine receptor M1. In words: Displacement of [3H]N-methyl Scopolamine from human cloned muscarinic M1 receptor expressed in CHO cell membrane. The assay is classed as cell membranes. The essentials:
as §3

The target of assay [9] is T5, Muscarinic acetylcholine receptor M1 (Homo sapiens) (UniProt P11229).
T5 sequence (whole entry): T1 sequence (P11229 whole entry)
In words: Agonist activity at human cloned muscarinic M1 receptor expressed in CHO cells assessed as effect on calcium mobilization by FLIPR. Type of assay: functional, cell-based. The method in brief:
as §2

Assay [10] has as its target T3, Muscarinic acetylcholine receptor M3. Put plainly: Antagonist activity against human cloned muscarinic M3 receptor expressed in CHO cells assessed as inhibition of acetylcholine-induced calcium mobilization by measuring ratio of acetylcholine EC50 in presence and absence of compound by FLIPR assay. Type of assay: functional, cell-based. Particulars: read-out: pA2 (converted). The method in brief: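 CHO cells expressing cloned human M3 receptor, stimulated with ACh. Calcium mobilization read by a standard FLIPR protocol. ACh EC50 was measured with and without a single concentration of compound, and pA2 was derived from the ratio of the EC50s.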
Target sequence in this assay (P20309 whole entry): as above

The target in assay [11] is T1, Muscarinic acetylcholine receptor M1. In words: Antagonist activity against human cloned muscarinic M1 receptor expressed in CHO cells assessed as inhibition of acetylcholine-induced calcium mobilization by FLIPR. Type of assay: functional, cell-based.
For assay [12], the target named is T2, Muscarinic acetylcholine receptor M2. In words: Antagonist activity against human cloned muscarinic M2 receptor expressed in CHO cells assessed as inhibition of acetylcholine-induced calcium mobilization by FLIPR. The assay is classed as functional, cell-based.
Assay [13] concerns the target T3, Muscarinic acetylcholine receptor M3. In words: Agonist activity at human cloned muscarinic M3 receptor expressed in CHO cells assessed as effect on calcium mobilization by FLIPR. The assay is classed as functional, cell-based. The essentials: as §2
Target sequence in this assay (P20309 whole entry, looked up): as the sequence (P20309 whole entry) above
The subject of assay [14] is Mus musculus. In words: Bronchoprotection in Balb/C mouse bronchoconstriction model assessed as inhibition of aerosolized methacholin-induced bronchoconstriction at 5 ug administered intranasally 24 hrs before methacholin challenge. Type of assay: functional.
Assay [15] relates to Mus musculus. In words: Bronchoprotection in Balb/C mouse bronchoconstriction model assessed as inhibition of aerosolized methacholin-induced bronchoconstriction administered intranasally before 5 hrs before methacholin challenge. The assay is classed as functional, organism-based. The essentials: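 Balb/C mice (n = 4) dosed intranasally across a dose range (µg/mouse), challenged 5 h later with aerosolized methacholine 30 mg/ml for 2 min; Penh by whole-body plethysmography over 5 min; ratio of post-drug to pre-drug Penh (1.0 = 0% inhibition, 0.0 = 100%); ED50 from dose–response.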

The subject of assay [16] is Mus musculus. In words: Bronchoprotection in Balb/C mouse bronchoconstriction model assessed as inhibition of aerosolized methacholin-induced bronchoconstriction at 5 ug administered intranasally before 0.25 to 48 hrs before methacholin challenge. Type of assay: functional, organism-based. The method in brief: (§4)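 Balb/C mice (n = 4) dosed intranasally at 0.5 or 5.0 µg per mouse, then challenged with aerosolized methacholine 30 mg/ml for 2 min at 0.25–48 h after dosing; Penh by plethysmography over 5 min, expressed as post-drug/pre-drug Penh ratio.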

Assay [17] deals with Mus musculus. Put plainly: Bronchoprotection in Balb/C mouse bronchoconstriction model assessed as inhibition of aerosolized methacholin-induced bronchoconstriction at 0.5 ug administered intranasally before 0.25 to 48 hrs before methacholin challenge. The assay is classed as functional, organism-based. The essentials: as §4

Activity calls are given as the source filed them. The rule behind the calls is not given here.

Take `CN1[C@@H]2CC[C@H]1C[C@@H](CC(O)(c1ccccc1)c1ccccc1)C2`: the “inhibition (INH)” value in [1] is less than 5%. In addition, the Kb is 0.794 nM in assay [2], 3.98 nM in [3] and 2.51 nM in assay [10]. Further, the IC50 in [4], in assay [11] and in [12] was less than 10 nM in each case. For the same molecule, the outcome in assay [5], in [9] and in [13] was inactive. Also, the Ki is 6.31 nM in [6], 2 nM in [7] and 0.501 nM in assay [8].

Turning to `C[N+]1(C)[C@@H]2CC[C@H]1C[C@@H](CC(C#N)(c1ccccc1)c1ccccc1)C2.[Br-]`, the “inhibition (INH)” value in assay [14] is on record as greater than 95%. For the same molecule, the Kb in assay [2] was 0.00398 nM; in assay [3], 0.0501 nM; in assay [10], 0.02 nM. The Activity result in assay [15] was “Dose-dependent effect”. In addition, the IC50 in assay [4], in assay [11] and in assay [12] was less than 10 nM each time. For the same molecule, the outcome in assay [5], in assay [9] and in [13] was inactive. Moreover, the result in assay [16] and in assay [17] was Active. Moreover, the Ki in [6] is 0.158 nM; in assay [7], 0.0631 nM; in assay [8] it was 0.0501 nM.

What is called IC50 is the concentration at which inhibition is half-maximal. As a reminder, the Ki is a dissociation constant, usually derived from enzyme kinetics or from competition with a known ligand. A low value points to tighter binding.
